# According to article PMC10238757 (Pharmacology Research & Perspectives, 2023):
# Like-named read-outs stand apart in the source and are kept apart here. Marks after values point to notes of the source that are not given here.
# What was measured:
# [1] = Multiple ascending dose; assay type: in vivo, human; conditions: for half-life / AUC(0-t) / Cmax / concentration at 24 h / Tmax / concentration at 168 h: human, plasma, oral; for Cmax: C max; for Cmax / concentration at 24 h / concentration at 168 h: ng/mL GM (%CVb); for concentration at 24 h / concentration at 168 h: C trough; for Tmax: t max, h median (range)
# Summary of the method: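 Healthy participants, double-blind and placebo-controlled, cohorts of 10 randomized 7:3. Oral doses after a moderate-fat meal: 25–100 mg QD for 14 days (18 days at top dose), or 500 mg QW ×3. Trough taken pre-dose at end of interval (24 h QD, 168 h QW). Plasma followed to 360 h; LLOQ 10 ng/mL. Non-compartmental PK; accumulation ratios Day 14, 15 or 18 vs Day 1; geometric means with CVb.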
# [2] = Relative bioavailability and food effect; assay type: in vivo, human; conditions: 100 mg; for Tmax: human, plasma, oral, Median t max
# Summary of the method: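 Open-label, single-dose, 3-period cross-over; 17 healthy participants; washout ≥24 days. Each received 100 mg oral as PiB fed, tablet fed or tablet fasted. Overnight fast ≥9.5 h before and ≥4 h after dosing; fed arms got a moderate-fat meal 25 min pre-dose. Non-compartmental PK. Log_e PK parameters fitted by mixed-effect models (fed/fasted, tablet/PiB fixed; participant random). Back-transformed 90% CIs for AUC_0‐24, AUC_0‐∞, Cmax.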
# [3] = test system: healthy participants; conditions: for Abdominal pain, n occurrences (% of cohort) / All-cause AEs Grade 2, n occurrences (% of cohort) / All-cause AEs Grade 3/4, n occurrences (% of cohort) / All-cause AEs, n occurrences (% of cohort) / Constipation, n occurrences (% of cohort) / Diarrhea, n occurrences (% of cohort) / Drug-related AEs Grade 2, n occurrences (% of cohort) / Drug-related AEs Grade 3/4, n occurrences (% of cohort) / Drug-related AEs, n occurrences (% of cohort) / Headache, n occurrences (% of cohort) / MDSD, n occurrences (% of cohort): N=6
# [4] = test system: HIV-1; conditions: cited from earlier work
compound,measurement,setting,value
C=C(C)[C@@H]1CC[C@]2(NCCN3CCS(=O)(=O)CC3)CC[C@]3(C)[C@H](CC[C@@H]4[C@@]5(C)CC=C(C6=CC[C@@](COc7ncccc7C#N)(C(=O)O)CC6)C(C)(C)[C@@H]5CC[C@]43C)[C@@H]12 [GSK'937],Accumulation ratio of C trough GM (%CVb),"[1]; 25 mg QD, Day 14/Day 1",6.58 (31.4)
same,Accumulation ratio of C trough GM (%CVb),"[1]; 50 mg QD, Day 14/Day 1",5.25 (35.7)
same,Accumulation ratio of C trough GM (%CVb),"[1]; 100 mg QD, Day 18/Day 1",9.39 (72.5)
same,accumulation in exposure following repeat dosing,[1]; 500 mg QW (weekly),~ 1.7 fold
same,Accumulation ratio of AUC0-t GM (%CVb),"[1]; 500 mg QW, Day 15/Day 1",1.76 (27.0)
same,Accumulation ratio of C max GM (%CVb),"[1]; 500 mg QW, Day 15/Day 1",1.68 (26.9)
same,Accumulation ratio of C trough GM (%CVb),"[1]; 500 mg QW, Day 15/Day 1",1.82 (33.8)
same,time after final dose at which still detectable,[1]; all part 2 participants,360 h
same,half-life,[1],72.2 to 85.8 h
same,AUC(0-t),[1]; 25 mg,1890 ng·h/mL
same,half-life,[1]; 25 mg,85.8 h
same,Cmax,"[1]; 25 mg, 25 mg QD, Day 1",132 ng/mL
same,Cmax,"[1]; 25 mg, 25 mg QD, Day 14",766 ng/mL
same,concentration at 24 h,"[1]; 25 mg, 25 mg QD, Day 1, 24 h",89.3 ng/mL
same,concentration at 24 h,"[1]; 25 mg, 25 mg QD, Day 14, 24 h",588 ng/mL
same,Tmax,"[1]; 25 mg, 25 mg QD, Day 1",9 h
same,Tmax,"[1]; 25 mg, 25 mg QD, Day 14",6.95 h
same,AUC(0-t),[1]; 50 mg,3560 ng·h/mL
same,half-life,[1]; 50 mg,72.2 h
same,Cmax,"[1]; 50 mg, 50 mg QD, Day 1",232 ng/mL
same,Cmax,"[1]; 50 mg, 50 mg QD, Day 14",1150 ng/mL
same,concentration at 24 h,"[1]; 50 mg, 50 mg QD, Day 1, 24 h",189 ng/mL
same,concentration at 24 h,"[1]; 50 mg, 50 mg QD, Day 14, 24 h",990 ng/mL
same,Tmax,"[1]; 50 mg, 50 mg QD, Day 1",8 h
same,Tmax,"[1]; 50 mg, 50 mg QD, Day 14",7.03 h
same,AUC(0-t),[1]; 100 mg,5890 ng·h/mL
same,half-life,[1]; 100 mg,78.5 h
same,Cmax,"[1]; 100 mg, 100 mg QD, Day 1",375 ng/mL
same,Cmax,"[1]; 100 mg, 100 mg QD, Day 14",2680 ng/mL
same,Cmax,"[1]; 100 mg, 100 mg QD, Day 18",2750 ng/mL
same,concentration at 24 h,"[1]; 100 mg, 100 mg QD, Day 1, 24 h",272 ng/mL
same,concentration at 24 h,"[1]; 100 mg, 100 mg QD, Day 14, 24 h",2420 ng/mL
same,concentration at 24 h,"[1]; 100 mg, 100 mg QD, Day 18, 24 h",2460 ng/mL
same,Tmax,"[1]; 100 mg, 100 mg QD, Day 1",9 h
same,Tmax,"[1]; 100 mg, 100 mg QD, Day 14",7.49 h
same,Tmax,"[1]; 100 mg, 100 mg QD, Day 18",9.01 h
same,half-life,[1]; 500 mg,74.5 h
same,Cmax,"[1]; 500 mg, 500 mg QW, Day 1",1110 ng/mL
same,Cmax,"[1]; 500 mg, 500 mg QW, Day 8",2320 ng/mL
same,Cmax,"[1]; 500 mg, 500 mg QW, Day 15",1860 ng/mL
same,concentration at 168 h,"[1]; 500 mg, 500 mg QW, Day 1, 168 h",251 ng/mL
same,concentration at 168 h,"[1]; 500 mg, 500 mg QW, Day 8, 168 h",498 ng/mL
same,concentration at 168 h,"[1]; 500 mg, 500 mg QW, Day 15, 168 h",455 ng/mL
same,Tmax,"[1]; 500 mg, 500 mg QW, Day 1",9.88 h
same,Tmax,"[1]; 500 mg, 500 mg QW, Day 8",10 h
same,Tmax,"[1]; 500 mg, 500 mg QW, Day 15",10 h
same,"increase in C max, tablet versus PiB",[2]; fed,approximately 37%
same,"increase in bioavailability by AUC0-24, tablet versus PiB",[2]; fed,38%
same,"increase in bioavailability by AUC0-∞, tablet versus PiB",[2]; fed,35%
same,Tmax,[2]; 100 mg PiB fed,9 h
same,Tmax,[2]; 100 mg tablet fasted,6 h
same,Tmax,[2]; both tablet and PiB formulations under fed conditions,8 to 9 h
same,exposure in fed versus fasted states,[2]; tablet,> 2 fold
same,deaths or SAEs,[3]; SAD,No deaths or SAEs occurred
same,"Abdominal pain, n occurrences (% of cohort)",[3]; SAD 10 mg,1 (17)
same,"All-cause AEs Grade 2, n occurrences (% of cohort)",[3]; SAD 10 mg,0
same,"All-cause AEs Grade 3/4, n occurrences (% of cohort)",[3]; SAD 10 mg,0
same,"All-cause AEs, n occurrences (% of cohort)",[3]; SAD 10 mg,3 (17)
same,"Constipation, n occurrences (% of cohort)",[3]; SAD 10 mg,0
same,"Diarrhea, n occurrences (% of cohort)",[3]; SAD 10 mg,0
same,"Drug-related AEs Grade 2, n occurrences (% of cohort)",[3]; SAD 10 mg,0
same,"Drug-related AEs Grade 3/4, n occurrences (% of cohort)",[3]; SAD 10 mg,0
same,"Drug-related AEs, n occurrences (% of cohort)",[3]; SAD 10 mg,3 (17)
same,"Headache, n occurrences (% of cohort)",[3]; SAD 10 mg,1 (17)
same,"MDSD, n occurrences (% of cohort)",[3]; SAD 10 mg,0
same,"Abdominal pain, n occurrences (% of cohort)",[3]; SAD 30 mg,0
same,"All-cause AEs Grade 2, n occurrences (% of cohort)",[3]; SAD 30 mg,1 (17)
same,"All-cause AEs Grade 3/4, n occurrences (% of cohort)",[3]; SAD 30 mg,0
same,"All-cause AEs, n occurrences (% of cohort)",[3]; SAD 30 mg,5 (50)
same,"Constipation, n occurrences (% of cohort)",[3]; SAD 30 mg,2 (33)
same,"Diarrhea, n occurrences (% of cohort)",[3]; SAD 30 mg,0
same,"Drug-related AEs Grade 2, n occurrences (% of cohort)",[3]; SAD 30 mg,1 (17)
same,"Drug-related AEs Grade 3/4, n occurrences (% of cohort)",[3]; SAD 30 mg,0
same,"Drug-related AEs, n occurrences (% of cohort)",[3]; SAD 30 mg,1 (17)
same,"Headache, n occurrences (% of cohort)",[3]; SAD 30 mg,0
same,"MDSD, n occurrences (% of cohort)",[3]; SAD 30 mg,1 (17)
same,"Abdominal pain, n occurrences (% of cohort)",[3]; SAD 80 mg,0
same,"All-cause AEs Grade 2, n occurrences (% of cohort)",[3]; SAD 80 mg,0
same,"All-cause AEs Grade 3/4, n occurrences (% of cohort)",[3]; SAD 80 mg,0
same,"All-cause AEs, n occurrences (% of cohort)",[3]; SAD 80 mg,4 (50) ^f
same,"Constipation, n occurrences (% of cohort)",[3]; SAD 80 mg,0
same,"Diarrhea, n occurrences (% of cohort)",[3]; SAD 80 mg,0
same,"Drug-related AEs Grade 2, n occurrences (% of cohort)",[3]; SAD 80 mg,0
same,"Drug-related AEs Grade 3/4, n occurrences (% of cohort)",[3]; SAD 80 mg,0
same,"Drug-related AEs, n occurrences (% of cohort)",[3]; SAD 80 mg,1 (17)
same,"Headache, n occurrences (% of cohort)",[3]; SAD 80 mg,1 (17)
same,"MDSD, n occurrences (% of cohort)",[3]; SAD 80 mg,0
same,"Abdominal pain, n occurrences (% of cohort)",[3]; SAD 320 mg,1 (17)
same,"All-cause AEs Grade 2, n occurrences (% of cohort)",[3]; SAD 320 mg,1 (17)
same,"All-cause AEs Grade 3/4, n occurrences (% of cohort)",[3]; SAD 320 mg,0
same,"All-cause AEs, n occurrences (% of cohort)",[3]; SAD 320 mg,5 (33)
same,"Constipation, n occurrences (% of cohort)",[3]; SAD 320 mg,0
same,"Diarrhea, n occurrences (% of cohort)",[3]; SAD 320 mg,1 (17)
same,"Drug-related AEs Grade 2, n occurrences (% of cohort)",[3]; SAD 320 mg,0
same,"Drug-related AEs Grade 3/4, n occurrences (% of cohort)",[3]; SAD 320 mg,0
same,"Drug-related AEs, n occurrences (% of cohort)",[3]; SAD 320 mg,4 (17)
same,"Headache, n occurrences (% of cohort)",[3]; SAD 320 mg,0
same,"MDSD, n occurrences (% of cohort)",[3]; SAD 320 mg,0
same,"Abdominal pain, n occurrences (% of cohort)",[3]; SAD 640 mg,1 (17)
same,"All-cause AEs Grade 2, n occurrences (% of cohort)",[3]; SAD 640 mg,2 (17)
same,"All-cause AEs Grade 3/4, n occurrences (% of cohort)",[3]; SAD 640 mg,0
same,"All-cause AEs, n occurrences (% of cohort)",[3]; SAD 640 mg,8 (67)
same,"Constipation, n occurrences (% of cohort)",[3]; SAD 640 mg,1 (17)
same,"Diarrhea, n occurrences (% of cohort)",[3]; SAD 640 mg,1 (17)
same,"Drug-related AEs Grade 2, n occurrences (% of cohort)",[3]; SAD 640 mg,2 (17)
same,"Drug-related AEs Grade 3/4, n occurrences (% of cohort)",[3]; SAD 640 mg,0
same,"Drug-related AEs, n occurrences (% of cohort)",[3]; SAD 640 mg,2 (17)
same,"Headache, n occurrences (% of cohort)",[3]; SAD 640 mg,0
same,"MDSD, n occurrences (% of cohort)",[3]; SAD 640 mg,4 (67)
same,"Abdominal pain, n occurrences (% of cohort)",[3]; SAD 800 mg,0
same,"All-cause AEs Grade 2, n occurrences (% of cohort)",[3]; SAD 800 mg,1 (17)
same,"All-cause AEs Grade 3/4, n occurrences (% of cohort)",[3]; SAD 800 mg,0
same,"All-cause AEs, n occurrences (% of cohort)",[3]; SAD 800 mg,4 (33)
same,"Constipation, n occurrences (% of cohort)",[3]; SAD 800 mg,0
same,"Diarrhea, n occurrences (% of cohort)",[3]; SAD 800 mg,2 (33)
same,"Drug-related AEs Grade 2, n occurrences (% of cohort)",[3]; SAD 800 mg,1 (17)
same,"Drug-related AEs Grade 3/4, n occurrences (% of cohort)",[3]; SAD 800 mg,0
same,"Drug-related AEs, n occurrences (% of cohort)",[3]; SAD 800 mg,2 (33)
same,"Headache, n occurrences (% of cohort)",[3]; SAD 800 mg,0
same,"MDSD, n occurrences (% of cohort)",[3]; SAD 800 mg,1 (17)
same,potency in vitro,[4],low nanomolar
